# In paper PMC10655119 (Journal of the American Chemical Society, 2023):
# Legend:
# Format in all cases: cell-based
# HeLa cells [1] = experiment: Protein-CPP; conditions: 1 h; for Delivery of I into the cytosol with CPP-additive at 2.5 μM: I 5 μM + CPP-additive 2.5 μM, serum-free
# HeLa cells [2] = experiment: Time-lapse fluorescence microscopy of Cy5-labeled CPP-additives; conditions: for Time until nucleolar mCherry signals are observed: serum-free, images at 60 s intervals
# Procedure, shortened: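 HeLa cells given Cy5-labeled R10 peptide additives (1 μM), with or without the hydrophobic motif, in serum-free FluoroBrite DMEM. Confocal imaging at 5 and 10 min, with line-scan profiles of Cy5 distribution. For cotreatment, NLS-mCherry-R10 cargo (5 μM) and additive were added after 60 s of baseline imaging. Frames taken every 60 s for 15 min to track nucleolar mCherry.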
# HeLa cells [3] = experiment: Lactate dehydrogenase; conditions: 1 h
# Procedure, shortened: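 HeLa cells exposed to CPP-additives at 2.5, 5 or 10 μM for 1 h in serum-free FluoroBrite DMEM. Membrane integrity judged by lactate dehydrogenase released into the medium. Mean ± SE of three biological replicates.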
# HeLa cells [4] = experiment: Mitochondrial dehydrogenase; conditions: 1 h, serum-free FluoroBrite DMEM
# Procedure, shortened: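 HeLa cells exposed 1 h to CPP-additive (2.5, 5 or 10 μM) in serum-free FluoroBrite DMEM, then viability read by WST-1 reduction to formazan by mitochondrial dehydrogenase. For prolonged exposure, cells coincubated 1 h with NLS-mCherry-R10 cargo plus additive, supernatant replaced with fresh culture medium, and WST-1 read after 24 h.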
# [5] = HeLa, 2.5, 5 or 10 μM CPP-additive
# [6] = HeLa, 2.5, 5 or 10 μM CPP-additive, three biological replicates
compound,measurement,setting,value
"O=C(O)CCCc1ccc2ccc3cccc4ccc1c2c34 [PyB, pyrenebutyrate, reference compound]",Uptake of I at lowered I concentration with PyB,"HeLa cells [1]; PyB 50 μM 5 min, then I 5 μM",loss of enhanced uptake of I
same,Uptake of I after pretreatment with PyB at 10 μM and lower,"HeLa cells [1]; PyB 10 and 5 μM 5 min, then I",only endosomal uptake
TNB-Cy5-R10 [compound 22],Line-scan profile of Cy5 fluorescence after 10 min,HeLa cells [2]; 1 μM peptide alone,mainly observed within the interior of cells
same,Localisation of Cy5-labeled CPP-additive over time,"HeLa cells [2]; 1 μM peptide alone, serum-free FluoroBrite DMEM, 37 °C, time-lapse",quickly enters the cytosol
same,Time until nucleolar mCherry signals are observed,HeLa cells [2]; I 5 μM + Cy5-additive 1 μM,15 min
TNB-Cy5-R10-ILFF [compound 23],Line-scan profile of Cy5 fluorescence after 10 min,HeLa cells [2]; 1 μM peptide alone,remained concentrated around the cell periphery
same,Time until cell-surface-associated additive is internalized into endosomes,"HeLa cells [2]; 23 1 μM 5 min at 37 °C, washed, time-lapse 30 min",30 min
same,Cell membrane accumulation of additive in the presence of I,HeLa cells [2]; I 5 μM + Cy5-additive 1 μM,persisted even after 10 min
same,Time until nucleolar mCherry signals are observed,HeLa cells [2]; I 5 μM + Cy5-additive 1 μM,3 min
TNB-R10-FWF [compound 3],LDH release (membrane integrity),"HeLa cells [3]; HeLa, 5 μM CPP-additive",significantly released
same,Cytotoxicity (WST1 assay),"HeLa cells [4]; HeLa, 5 μM CPP-additive",no cytotoxicity
TNB-R10-ILIL [compound 4],LDH release (membrane integrity),HeLa cells [3]; [5],no LDH release
same,Cytotoxicity (WST1 assay),HeLa cells [4]; [6],no cytotoxic effect
TNB-R10-ILLL [compound 5],LDH release (membrane integrity),HeLa cells [3]; [5],no LDH release
same,Cytotoxicity (WST1 assay),HeLa cells [4]; [6],no cytotoxic effect
TNB-R10-Nal2 [compound 7],Delivery of I into the cytosol with CPP-additive at 2.5 μM,HeLa cells [1],successful delivery
TNB-R10-Nal [compound 6],Delivery of I into the cytosol with CPP-additive at 2.5 μM,HeLa cells [1],successful delivery
alk-Cy5-R10-ILFF [alkylated analogue],Membrane interaction and facilitation of protein-CPP uptake,"HeLa cells [2]; alk-Cy5-R10-ILFF 1 μM alone or with I 5 μM, 10 min",incapable of both interacting with the cell membrane and facilitating the uptake of protein-CPPs
